Experimental data published in ChEMBL document CHEMBL1142191, “Isolation and characterization of human immunodeficiency virus type 1 resistant to the small-molecule CCR5 antagonist TAK-652” (Antimicrob Agents Chemother, 2007).
The source made the active and inactive calls. No cut-off for these calls is given here.

Key:
[1] = tested on: Human immunodeficiency virus 1; experiment: Antiviral activity in long term culture of HIV1 KK infected PBMCs after 67 passages assessed as p24 antigen levels at escalating concentrations; type: functional, organism-based; conditions: Human immunodeficiency virus 1, KK
In short: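 PHA-stimulated PBMCs (5 × 10^6) were infected with R5 clinical isolate KK (100 ng p24) and held compound-free for 2 days at 37°C, then washed. Culture started at 0.2 nM drug and was passaged weekly with fresh same-donor PBMCs. Drug was escalated when treated-culture supernatant p24 (ELISA) exceeded 50% of a parallel untreated control at two consecutive passages.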

[2] = tested on: Human immunodeficiency virus 1; experiment: Ratio of IC50 for HIV1 KK infected PBMC to IC50 for compound treated HIV1 KK infected PBMC after 67 passages; type: functional
In short: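 PHA-stimulated PBMCs infected with the passage-67 escape virus (1,400 CCID50, 4 h) were washed and exposed to 0.1–10,000 nM compound, split 1:2 on day 4, and read for day-7 supernatant p24 by ELISA. Triplicate wells in two donor experiments. Fold change = […].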

[3] = tested on: Human immunodeficiency virus 1; experiment: Antiviral activity in long term culture of HIV1 KK infected PBMCs after 56 passages assessed as p24 antigen levels; type: functional, organism-based; conditions: Human immunodeficiency virus 1, KK
In short: (§1)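 Viruses were isolated at the stated passage from the drug-escalation culture and from the parallel untreated culture, then propagated once in PBMCs. PHA-stimulated PBMCs were infected with 1,400 CCID50 for 4 h, washed, and seeded with 0.1–10,000 nM compound. Cells were split 1:2 on day 4, and supernatant p24 was read by ELISA on day 7. Triplicate wells, two experiments with different donors; IC50 from a logistic least-squares fit.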

[4] = tested on: Human immunodeficiency virus 1; experiment: Inhibition of R5 HIV1 replication at 5 uM; type: functional, organism-based
[5] = tested on: Human immunodeficiency virus 1; experiment: Inhibition of HIV1 KK infected PBMC; type: functional, organism-based; conditions: Human immunodeficiency virus 1, KK
[6] = tested on: Human immunodeficiency virus 1; experiment: Antiviral activity in long term culture of HIV1 KK infected PBMCs after 43 passages assessed as p24 antigen levels; type: functional, organism-based; conditions: Human immunodeficiency virus 1, KK; in short: as §1
[7] = tested on: Human immunodeficiency virus 1; experiment: Antiviral activity in long term culture of HIV1 KK infected PBMCs after 8 passages assessed as p24 antigen levels; type: functional, organism-based; conditions: Human immunodeficiency virus 1, KK; in short: as §1

Row | Structure (SMILES) | IC50 [1] [nM] | Ratio IC50 [2] | IC50 [3] [nM] | Activity [4] | IC50 [5] [nM] | IC50 [6] [nM] | IC50 [7] [nM]
1 | CC(=O)N1CCC(C(=O)N(CCCN2CCC(Cc3ccc(C(N)=O)cc3)CC2)c2ccc(C)c(Cl)c2)CC1 | 1.3 | 1.6 | – | – | – | – | –
2 | Cc1ccc(-c2ccc3c(c2)C=C(C(=O)Nc2ccc(C[N+](C)(C)C4CCOCC4)cc2)CCC3)cc1.[Cl-] | 77 | 37 | – | – | – | – | –
3 | CCCCOCCOc1ccc(-c2ccc3c(c2)/C=C(/C(=O)Nc2ccc([S@@+]([O-])Cc4cncn4CCC)cc2)CCCN3CC(C)C)cc1.CS(=O)(=O)O [CENICRIVIROC MESYLATE] | > 10000 | >230000 | 67 | Active | 0.14 | 0.2 | 0.24
